Assay results: ChEMBL document CHEMBL4368914, “Tricyclic Indazoles-A Novel Class of Selective Estrogen Receptor Degrader Antagonists” (J Med Chem, 2019)

Assays:
[1] = Glutathione reactivity in human liver microsomes assessed as GSH trapping ratio of compound to clozapine; format: ADME, Microsome
Summary of the method: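 Glutathione trapping in human liver microsomes, expressed as a ratio to clozapine.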

[2] = Fraction unbound in Alderley Park Han Wistar rat plasma by equilibrium dialysis; format: ADME, cell-free
Summary of the method: (§1)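 Equilibrium dialysis from DMSO stock in 10% plasma, either Alderley Park Han Wistar rat plasma or human plasma.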

[3] = Intrinsic clearance in human hepatocytes assessed per million cells; format: ADME, cell-based, Hepatocyte; conditions: read-out: CLH
Summary of the method: (§2)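 Rate of metabolism (µl/min/10⁶ cells) measured from DMSO stock in isolated hepatocytes diluted to 1x10⁶ cells/mL.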

[4] = Intrinsic clearance in rat hepatocytes assessed per million cells; format: ADME, cell-based, Hepatocyte; conditions: read-out: CLH; summary of the method: as §2
[5] = Lipophilicity, log D of the compound at pH 7.4 by shake flask method; format: physicochemical; conditions: buffer
Summary of the method: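 Shake-flask measurement of logD at pH 7.4.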

[6] = target: T1, Estrogen receptor (Homo sapiens, UniProt P03372); assay: Induction of ERalpha degradation in human MCF7 cells after 18 to 24 hrs by in multiplexed cell assay; format: cell-based
T1 sequence (P03372 whole entry): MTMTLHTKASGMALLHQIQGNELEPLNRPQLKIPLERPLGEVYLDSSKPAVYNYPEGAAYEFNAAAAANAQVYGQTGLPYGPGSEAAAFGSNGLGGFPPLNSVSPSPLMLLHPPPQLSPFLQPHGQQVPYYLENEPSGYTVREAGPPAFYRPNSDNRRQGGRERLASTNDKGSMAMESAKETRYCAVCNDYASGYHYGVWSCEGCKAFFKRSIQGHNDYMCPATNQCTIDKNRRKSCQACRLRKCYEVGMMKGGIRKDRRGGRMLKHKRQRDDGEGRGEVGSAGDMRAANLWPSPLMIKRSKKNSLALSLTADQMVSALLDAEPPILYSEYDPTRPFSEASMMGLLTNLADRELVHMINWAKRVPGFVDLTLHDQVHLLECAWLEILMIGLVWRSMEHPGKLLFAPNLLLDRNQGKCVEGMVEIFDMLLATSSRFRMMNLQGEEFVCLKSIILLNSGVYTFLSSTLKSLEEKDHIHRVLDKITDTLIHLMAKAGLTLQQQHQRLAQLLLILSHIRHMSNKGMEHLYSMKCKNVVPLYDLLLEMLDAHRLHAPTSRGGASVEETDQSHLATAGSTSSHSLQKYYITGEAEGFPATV
Summary of the method: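 MCF-7 cells were kept at 37 °C, 5% CO₂ in phenol red-free RPMI1640 with 5% charcoal-stripped FCS and 2 mmol/L glutamine. Compounds came from 10 mmol/L DMSO stocks.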

[7] = target: T1, Estrogen receptor; assay: Binding affinity to recombinant human GST-tagged ERalpha LBD expressed in baculovirus-infected insect cells by lantha screen assay
[8] = Fraction unbound in 10% human plasma by equilibrium dialysis; format: ADME, cell-free; conditions: 10% plasma; summary of the method: as §1

| Structure (SMILES) | Ratio [1] | fraction unbound [2] | hepatocyte CLint [3] | hepatocyte CLint [4] | logD [5] | IC50 [6] | IC50 [7] | fraction unbound [8] |
| --- | --- | --- | --- | --- | --- | --- | --- | --- |
| CC(C)CN1[C@H](c2c(F)cc(/C=C/C(=O)O)cc2F)c2ccc3[nH]ncc3c2C[C@H]1C | < 0.04 | 0.0052 | 22 µL/min/1e6 cells | 19 µL/min/1e6 cells | 3 | 0.794 nM | 1.26 nM | 0.0048 |
| COc1cc(/C=C/C(=O)O)ccc1[C@@H]1c2ccc3[nH]ncc3c2C[C@@H](C)N1CC(C)(C)F | < 0.04 | 0.046 | 6 µL/min/1e6 cells | 17 µL/min/1e6 cells | 2.2 | 0.631 nM | 1.58 nM | 0.0098 |
| C[C@@H]1Cc2c(ccc3[nH]ncc23)[C@@H](c2ccc(/C=C/C(=O)O)cc2)N1CC(C)(C)F | – | 0.015 | 78 µL/min/1e6 cells | 8 µL/min/1e6 cells | 2.9 | 0.316 nM | 1.58 nM | 0.0087 |
| COc1cc(/C=C/C(=O)O)cc(F)c1[C@@H]1c2ccc3[nH]ncc3c2C[C@@H](C)N1CC(C)(F)F | – | – | 6 µL/min/1e6 cells | 32 µL/min/1e6 cells | 2.8 | 0.2 nM | 0.316 nM | 0.007 |
| CC(C)CN1CCc2cccc3[nH]cc(c23)C1c1ccc(/C=C/C(=O)O)cc1 (stereo not drawn) | – | – | – | 10 µL/min/1e6 cells | 1 | > 10000 nM | 39800 nM | 0.11 |
| CC(C)CN1CCc2cc(O)ccc2[C@H]1c1ccc(/C=C/C(=O)O)cc1 | – | 0.037 | – | – | – | – | – | – |
| COc1cc(/C=C/C(=O)O)ccc1[C@]1(C)c2ccc3[nH]ncc3c2C[C@@H](C)N1CC(C)(C)F | – | – | 4 µL/min/1e6 cells | 10 µL/min/1e6 cells | 1.9 | 2.51 nM | 3.98 nM | 0.077 |
| CC(C)CN1[C@H](c2ccc(/C=C/C(=O)O)cc2)c2ccc3[nH]ncc3c2CC1(C)C | < 0.04 | 0.066 | 93 µL/min/1e6 cells | 6 µL/min/1e6 cells | 2 | 1.58 nM | 20 nM | 0.036 |
| CC(C)CN1CCc2c(ccc3[nH]ccc23)C1c1ccc(/C=C/C(=O)O)cc1 (stereo not drawn) | – | 0.068 | 8 µL/min/1e6 cells | 20 µL/min/1e6 cells | 1.7 | 63.1 nM | 316 nM | 0.033 |
| COc1cc(/C=C/C(=O)O)c(F)cc1[C@@H]1c2ccc3[nH]ncc3c2C[C@@H](C)N1CC(C)(F)F | – | – | 5 µL/min/1e6 cells | 22 µL/min/1e6 cells | 2.6 | 0.316 nM | 0.501 nM | 0.012 |
| C[C@@H]1Cc2c(ccc3[nH]ncc23)[C@@](C)(c2c(F)cc(/C=C/C(=O)O)cc2F)N1CC(C)(C)F | < 0.04 | 0.0023 | 10 µL/min/1e6 cells | 12 µL/min/1e6 cells | 2.9 | 0.631 nM | 0.398 nM | 0.0033 |
| C[C@@H]1Cc2c(ccc3[nH]ncc23)[C@@](C)(c2c(F)cc(/C=C/C(=O)O)cc2F)N1CC(C)(F)F | – | 0.0076 | 6 µL/min/1e6 cells | 20 µL/min/1e6 cells | 3 | 0.794 nM | 0.316 nM | 0.0027 |
| COc1c([C@@H]2c3ccc4[nH]ncc4c3C[C@@H](C)N2CC(C)(F)F)ccc(/C=C/C(=O)O)c1F | – | – | 7 µL/min/1e6 cells | 17 µL/min/1e6 cells | 2.6 | 6.31 nM | 1.26 nM | 0.0082 |
| CC(C)CN1[C@H](c2ccc(/C=C/C(=O)O)cc2)c2ccc3[nH]ncc3c2C[C@H]1C | < 0.04 | 0.034 | 30 µL/min/1e6 cells | 7 µL/min/1e6 cells | – | 0.631 nM | 10 nM | 0.022 |
| CC(C)CN1CCc2c(ccc3[nH]ncc23)[C@H]1c1ccc(/C=C/C(=O)O)cc1 | < 0.04 | 0.036 | 51 µL/min/1e6 cells | 10 µL/min/1e6 cells | 1.9 | 6.31 nM | 25.1 nM | 0.07 |
